# Experimental data published in ChEMBL document CHEMBL5244264, “Design, synthesis, and structure activity relationship (SAR) studies of novel imidazo[1,2-a] pyridine derivatives as Nek2 inhibitors” (Bioorg Med Chem, 2020).
# Legend:
# Assay type in all cases: functional, cell-based
# HCT-116 = test: Antitumor activity against human HCT-116 cells assessed as inhibition of cell proliferation incubated for 72 hrs by MTT assay; conditions: HCT-116, 72 h
# Method in brief: (§1)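 Cells were exposed to a range of compound concentrations for 72 h at 37 °C. Proliferation was read by MTT assay, and IC50 values are reported.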
# Bel-7402 = test: Antitumor activity against human Bel-7402 cells assessed as inhibition of cell proliferation incubated for 72 hrs by MTT assay; conditions: Bel-7402, 72 h; method in brief: as §1
# Hep 3B2 = test: Antitumor activity against human Hep3B cells assessed as inhibition of cell proliferation incubated for 72 hrs by MTT assay; method in brief: as §1
# MGC-803 = test: Antitumor activity against human MGC-803 cells assessed as inhibition of cell proliferation incubated for 72 hrs by MTT assay; conditions: MGC-803, 72 h
SMILES,IC50 (MGC-803) [µM],other results
CN(C)CCn1cc(-c2ccn3c(-c4ccc(C(N)=O)c(OCc5cccc(F)c5)c4)cnc3c2)cn1,0.65,IC50 (HCT-116): 0.7 µM; IC50 (Bel-7402): 6.37 µM; IC50 (Hep 3B2): 1.07 µM
COC(=O)c1sc(-c2cnc3cc(-c4cnn(CCN5CCCC5)c4)ccn23)cc1OC(C)c1ccccc1C(F)(F)F (stereo not given),2.05,
COC(=O)c1sc(-c2cnc3cc(-c4cnn(C)c4)ccn23)cc1OC(C)c1cccc(F)c1 (stereo not given),> 30,
COC(=O)c1sc(-c2cnc3cc(-c4cnn(CCN5CCCCC5)c4)ccn23)cc1OC(C)c1ccccc1C(F)(F)F (stereo not given),7.36,
COC(=O)c1sc(-c2cnc3cc(-c4cnn(C)c4)ccn23)cc1OC(C)c1ccccc1 (stereo not given),9.18,
CC(Oc1cc(-c2cnc3cc(-c4cnn(C)c4)ccn23)sc1C(N)=O)c1ccccc1 (stereo not given),2.98,
CC(Oc1cc(-c2cnc3cc(-c4cnn(CCN5CCOCC5)c4)ccn23)sc1C(N)=O)c1ccccc1C(F)(F)F (stereo not given),0.044,IC50 (HCT-116): 0.36 µM; IC50 (Bel-7402): 4.33 µM; IC50 (Hep 3B2): 1.25 µM
COC(=O)c1sc(-c2cnc3cc(-c4cnn(CCN5CCOCC5)c4)ccn23)cc1OC(C)c1ccccc1C(F)(F)F (stereo not given),5.9,
COC(=O)c1sc(-c2cnc3cc(-c4cnn(C)c4)ccn23)cc1OC(C)c1ccccc1C(F)(F)F (stereo not given),3.92,
COC(=O)c1sc(-c2cnc3cc(-c4cnn(CCN(C)C)c4)ccn23)cc1OC(C)c1cccc(F)c1 (stereo not given),1.57,
CC(Oc1cc(-c2cnc3cc(-c4cnn(CCN(C)C)c4)ccn23)sc1C(N)=O)c1ccccc1 (stereo not given),1.95,
CC(Oc1cc(-c2cnc3cc(-c4cnn(CCCN5CCN(C)CC5)c4)ccn23)sc1C(N)=O)c1ccccc1C(F)(F)F (stereo not given),0.054,IC50 (HCT-116): 0.46 µM; IC50 (Bel-7402): 5.99 µM; IC50 (Hep 3B2): 1.18 µM
CC(Oc1cc(-c2cnc3cc(-c4cnn(C5CCN(C(=O)OC(C)(C)C)CC5)c4)ccn23)sc1C(N)=O)c1ccccc1C(F)(F)F (stereo not given),1.81,
COC(=O)c1sc(-c2cnc3cc(-c4cnn(C)c4)ccn23)cc1OC(C)c1cccc(C(F)(F)F)c1 (stereo not given),17.3,
COC(=O)c1sc(-c2cnc3cc(-c4cnn(C5CCN(C(=O)OC(C)(C)C)C5)c4)ccn23)cc1OC(C)c1ccccc1C(F)(F)F (stereo not given),20.3,
COC(=O)c1sc(-c2cnc3cc(-c4cnn(C5CCN(C(=O)OC(C)(C)C)CC5)c4)ccn23)cc1OC(C)c1ccccc1C(F)(F)F (stereo not given),20.4,
COC(=O)c1sc(-c2cnc3cc(-c4cnn(CCN(C)C)c4)ccn23)cc1OC(C)c1cccc(C(F)(F)F)c1 (stereo not given),4.71,

SMILES,IC50 (MGC-803) [µM],other results
CC(Oc1cc(-c2cnc3cc(-c4cnn(CCN5CCCC5)c4)ccn23)sc1C(N)=O)c1ccccc1C(F)(F)F (stereo not given),8.4,
COC(=O)c1sc(-c2cnc3cc(-c4cnn(CCN(C)C)c4)ccn23)cc1OC(C)c1ccccc1F (stereo not given),2.47,
CC(Oc1cc(-c2cnc3cc(-c4cnn(CCN(C)C)c4)ccn23)sc1C(N)=O)c1cccc(F)c1 (stereo not given),6.02,
CC(Oc1cc(-c2cnc3cc(-c4cnn(CCN(C)C)c4)ccn23)sc1C(N)=O)c1ccccc1F (stereo not given),2.91,
CC(Oc1cc(-c2cnc3cc(-c4cnn(CCN5CCCCC5)c4)ccn23)sc1C(N)=O)c1ccccc1C(F)(F)F (stereo not given),8.68,
COC(=O)c1sc(-c2cnc3cc(-c4cnn(CCCN5CCN(C)CC5)c4)ccn23)cc1OC(C)c1ccccc1C(F)(F)F (stereo not given),3.76,
COC(=O)c1sc(-c2cnc3cc(-c4cnn(CCN(C)C)c4)ccn23)cc1OC(C)c1ccccc1C(F)(F)F (stereo not given),0.32,
COC(=O)c1sc(-c2cnc3cc(-c4cnn(C)c4)ccn23)cc1OC(C)c1ccccc1F (stereo not given),11.1,
CC(Oc1cc(-c2cnc3cc(-c4cnn(C)c4)ccn23)sc1C(N)=O)c1cccc(C(F)(F)F)c1 (stereo not given),3.48,
CC(Oc1cc(-c2cnc3cc(-c4cnn(C)c4)ccn23)sc1C(N)=O)c1cccc(F)c1 (stereo not given),16.4,
COC(=O)c1sc(-c2cnc3cc(-c4cnn(CC5CN(C(=O)OC(C)(C)C)C5)c4)ccn23)cc1OC(C)c1ccccc1C(F)(F)F (stereo not given),19.3,
CC(Oc1cc(-c2cnc3cc(-c4cnn(C)c4)ccn23)sc1C(N)=O)c1ccccc1F (stereo not given),3.52,
CC(Oc1cc(-c2cnc3cc(-c4cnn(CCN(C)C)c4)ccn23)sc1C(N)=O)c1cccc(C(F)(F)F)c1 (stereo not given),6.81,
CC(Oc1cc(-c2cnc3cc(-c4cnn(CC5CN(C(=O)OC(C)(C)C)C5)c4)ccn23)sc1C(N)=O)c1ccccc1C(F)(F)F (stereo not given),0.038,IC50 (HCT-116): 0.48 µM; IC50 (Bel-7402): 10.4 µM; IC50 (Hep 3B2): 1.25 µM
COC(=O)c1sc(-c2cnc3cc(-c4cnn(CCN(C)C)c4)ccn23)cc1OC(C)c1ccccc1 (stereo not given),1.29,
CC(Oc1cc(-c2cnc3cc(-c4cnn(C5CCN(C(=O)OC(C)(C)C)C5)c4)ccn23)sc1C(N)=O)c1ccccc1C(F)(F)F (stereo not given),0.55,
